Experimental data published in ChEMBL document CHEMBL1126084, “2-Acetylpyridine thiocarbonohydrazones. Potent inactivators of herpes simplex virus ribonucleotide reductase” (J Med Chem, 1992).

Key:
Human alphaherpesvirus 1 [1] = assay: Inactivation of HSV-1 ribonucleotide reductase by the compound (5 uM) at rate constant K inact.; type: functional
Summary of the method: (§1)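 Partially purified HSV-1 ribonucleotide reductase, assayed by reduction of purified [14C]CDP in 200 mM Hepes Na+ pH 7.7, 10 mM dithiothreitol, 2 μM CDP (500 Ci/mol, 3–4 × Km), with and without 5 μM inhibitor unless otherwise indicated. First-order kinact (per hour) and v0 of decelerating product time courses come from iterative nonlinear least squares. kinact is the net increase over the uninhibited control, and % inhibition refers to v0.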

[2] = target: T1, Ribonucleoside-diphosphate reductase RR1 (Homo sapiens) (UniProt P23921+Q7LG56+P31350); assay: Apparent enzyme activity measured as the ratio of HSV-1 and human enzyme inhibition induces; type: functional; conditions: Human alphaherpesvirus 1
Summary of the method: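 Apparent selectivity is the ratio of HSV-1 to human inhibition indices, each from eq 1 at 5 μM inhibitor or at the indicated concentration for each enzyme.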

Human alphaherpesvirus 1 [3] = assay: Inhibition of HSV-1 ribonucleotide reductase by the compound (5 uM); type: functional; summary of the method: as §1
Human alphaherpesvirus 1 [4] = assay: Inhibitory index against HSV-1 ribonucleotide reductase calculated as, [1+k inact/f+0.01] where f = 1-% inhibition/100).; type: functional
Summary of the method: (§2)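 Index per eq 1 combines kinact and percent inhibition of initial velocity from reductase reactions ±5 μM inhibitor (unless otherwise indicated). 0.99 is subtracted from the calculated ratio, so a non-inhibiting, non-inactivating compound scores zero. HSV-1 and human enzymes were assayed under their respective conditions.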

[5] = target: T1, Ribonucleoside-diphosphate reductase RR1 (Homo sapiens); assay: Inhibition of human ribonucleotide reductase by the compound (5 uM); type: protein-complex assay
Summary of the method: (§3)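 The ATP contributed about 3 μM iron, keeping inhibitors iron-complexed. Reactions ran ±5 μM inhibitor unless otherwise indicated. kinact (per hour, net over the control) and v0 came from iterative nonlinear least-squares fits of decelerating time courses.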

[6] = target: T1, Ribonucleoside-diphosphate reductase RR1 (Homo sapiens); assay: Inactivation of human ribonucleotide reductase by the compound (5 uM) at rate constant K inact.; type: protein-complex assay; summary of the method: as §3
[7] = target: T1, Ribonucleoside-diphosphate reductase RR1 (Homo sapiens); assay: Inhibitory index against human ribonucleotide reductase calculated as, [1+k inact/f+0.01] where f = 1-% inhibition/100).; type: protein-complex assay; summary of the method: as §2
Human alphaherpesvirus 1 [8] = assay: Inhibitory index against HSV-1 ribonucleotide reductase; summary of the method: as §2
Human alphaherpesvirus 1 [9] = assay: Inhibition of HSV-1 ribonucleotide reductase; design: concentration or dose not given beside the values; conditions: concentration not given here; summary of the method: as §1
[10] = pKa value of the compound; type: physicochemical
Summary of the method: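 Protonation and anion-generation pKa values were determined spectrophotometrically.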

[11] = target: T1, Ribonucleoside-diphosphate reductase RR1 (Homo sapiens); assay: Inhibitory index against human ribonucleotide reductase; type: protein-complex assay; summary of the method: as §2
[12] = target: T1, Ribonucleoside-diphosphate reductase RR1 (Homo sapiens); assay: Inhibition of human ribonucleotide reductase; type: protein-complex assay; design: concentration or dose not given beside the values; conditions: concentration not given here; summary of the method: as §3
Human alphaherpesvirus 1 [13] = assay: Inactivation of HSV-1 ribonucleotide reductase at rate constant K inact; summary of the method: as §1
[14] = target: T1, Ribonucleoside-diphosphate reductase RR1 (Homo sapiens); assay: Inactivation of human ribonucleotide reductase at rate constant K inact; type: protein-complex assay; summary of the method: as §3
[15] = Partition coefficient (logD5.2) (octanol/pH 5.2 acetate buffer); type: physicochemical

SMILES	kinact (Human alphaherpesvirus 1 [1]) [h⁻¹]	Apparent selectivity (HSV-1/human inhibition index ratio) [2]	Inhibition (Human alphaherpesvirus 1 [3]) [%]	Inhibitory index (Human alphaherpesvirus 1 [4])	inhibition [5] [%]	kinact [6] [h⁻¹]	Inhibitory index [7]	Inhibitory index (Human alphaherpesvirus 1 [8])	inhibition (Human alphaherpesvirus 1 [9]) [%]	pKa [10]	Inhibitory index [11]	inhibition [12] [%]	kinact (Human alphaherpesvirus 1 [13]) [h⁻¹]	kinact [14] [h⁻¹]	logD [15]
C/C(=N\N=C(/S)N/N=C(\S)Nc1ccccc1C)c1ccccn1	10	4.6	27	14	51	1	3								
C/C(=N\N=C(/S)N/N=C(\S)NCCN1CCOCC1)c1ccccn1	11	15	24	15	31	0.4	1								
COc1ccc(Cl)cc1/N=C(\S)N/N=C(\S)N/N=C(\C)c1ccccn1	41	66	48	78	9	1	1.2								
C/C(=N\N=C(/S)N/N=C(\S)NCCCN1CCOCC1)c1ccccn1	6.1	24	12	7	23	0	0.29								
C/C(=N\N=C(/S)N/N=C(\S)Nc1cccc(C)c1)c1ccccn1	19	23	28	26	54	0	1.1								
C/C(=N\N=C(/S)NNC(=S)NC(=O)c1ccccc1)c1ccccn1	15	4.5	38	24	54	2	5.4								
C/C(=N\N=C(/S)N/N=C(\S)Nc1cccc(C(F)(F)F)c1)c1ccccn1		21						40	15	3.89	1.9	31	34	1	
C/C(=N\N/C(S)=N/N=C(\S)N(C)C)c1ccccn1		3						14	39		4.4	8	8	4	1.25
C/C(=N\N=C(/S)N/N=C(\S)Nc1ccncc1)c1ccccn1	16	3.8	8	17	83	0	4.6								
C/C(=N\N=C(/S)N/N=C(\S)Nc1ccc(C(F)(F)F)cc1)c1ccccn1		350						80	59	3.87	0.23	19	33	0	
C/C(=N\N=C(/S)N/N=C(\S)Nc1ccccc1)c1ccccn1	20	2.5	7	21	59	3	8.5								
C/C(=N\N=C(/S)N/N=C(\S)NC12CC3CC(CC(C3)C1)C2)c1ccccn1	14	24	47	27	53	0	1.1								
C/C(=N\N=C(/S)N/N=C(\S)Nc1cccnc1)c1ccccn1	9	15	18	11	43	0	0.73								
C/C(=N\N=C(/S)N/N=C(\S)Nc1cccc(Cl)c1Cl)c1ccccn1		160						68	29	3.86	0.42	30	49	0	
C/C(=N\N=C(/S)N/N=C(\S)Nc1cc(Cl)ccc1Cl)c1ccccn1		240						59	8		0.24	20	55	0	
Cc1cccc(/C=N/N=C(\S)N/N=C(\S)Nc2ccccc2Cl)n1		15						27	41		1.8	65	16	0	
C/C(=N\N=C(/S)N/N=C(\S)Nc1ccc(Cl)cc1)c1ccccn1		38						99	61		2.6	73	39	0	
COc1ccc([N+](=O)[O-])cc1/N=C(\S)N/N=C(\S)N/N=C(\C)c1ccccn1		21						71	44		3.5	11	40	3	
CCOC(=O)NC(=S)N/N=C(\S)N/N=C(\C)c1ccccn1	6	1.8	14	7	40	2	3.9								
C/C(=N\N=C(/S)N/N=C(\S)Nc1ccc(I)cc1)c1ccccn1		560						29	24		0.05	5	22	0	
C/C(=N\N=C(/S)N/N=C(\S)Nc1cccc(I)c1)c1ccccn1		10						34	27	3.8	3.3	7	25	3	
COc1cccc(N/C(S)=N/N=C(\S)N/N=C(\C)c2ccccn2)c1		1.3						22	6.7		1.7	58	21	7	
